The results in this text go back to ChEMBL document CHEMBL3400116, “Synthesis and activities towards resistant cancer cells of sulfone and sulfoxide griseofulvin derivatives” (Bioorg Med Chem Lett, 2015).

Experiment [1] is described as follows: Antiproliferative activity against exponentially growing adherent human SCC114 cells assessed as inhibition of cell proliferation after 72 hrs by luminescence detection based ATPlite assay. It is filed as functional. The following applies: SCC114, 72 h. In short, it runs like this:
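SCC-114 cells seeded at 10^3 cells/well in 96-well plates and left to grow exponentially as adherent cultures. After 72 h exposure at 37 °C in 5% CO2, viability was read by ATPlite luminescence of ATP from viable cells. IC50 came from nonlinear regression with a sigmoidal dose-response and variable Hill slope.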
(In general: In ATP-based viability assays light output follows the ATP content of the culture.)

In experiment [2] the test system is HCC1937. Put plainly: Antiproliferative activity against exponentially growing adherent human HCC1937 cells assessed as inhibition of cell proliferation after 48 hrs by luminescence detection based ATPlite assay. Conditions: HCC1937, 48 h.
The test system of experiment [3] is HCC1937. Put plainly: Antiproliferative activity against exponentially growing adherent human HCC1937 cells assessed as inhibition of cell proliferation at 10 uM after 48 hrs by luminescence detection based ATPlite assay. The following applies: HCC1937, 48 h.

One may read the IC50 as the concentration that gives 50% inhibition. The inhibition is the change of the read-out against control, counted positive when it falls.

Take `COc1cc(OC)c2c(c1Cl)O[C@]1(C2=O)C(S(=O)(=O)c2ccccc2)=CC(=O)C[C@H]1C`: the IC50 turned out to be 1000 nM in experiment [1] and 1600 nM in the experiment on HCC1937 [2].

As to `COc1cc(OC)c2c(c1Cl)O[C@]1(C2=O)C(OCc2ccccc2)=CC(=O)C[C@H]1C`, the inhibition at 10 µM in the experiment with HCC1937 [3] worked out at 0%. Also, the results for the IC50 (in experiment [1]; in the experiment on HCC1937 [2]) were 980 nM and over 10000 nM, respectively.

For the compound `C/C(=C\c1csc(C)n1)[C@@H]1C[C@@H]2O[C@]2(C)CCC[C@H](C)[C@H](O)[C@@H](C)C(=O)C(C)(C)[C@@H](O)CC(=O)O1` [PATUPILONE], the inhibition at 10 µM with HCC1937 [3] was 0%. The IC50 in experiment [1] is 0.17 nM; in the experiment on HCC1937 [2] it was over 10000 nM.

Regarding `CC(=O)O[C@H]1C(=O)[C@@]2(C)[C@H]([C@H](OC(=O)c3ccccc3)[C@]3(O)C[C@H](OC(=O)[C@H](O)[C@@H](NC(=O)c4ccccc4)c4ccccc4)C(C)=C1C3(C)C)[C@]1(OC(C)=O)CO[C@@H]1C[C@@H]2O` [PACLITAXEL], the inhibition at 10 µM in the experiment with HCC1937 [3] stood at 0%. Also, the IC50 was 0.3 nM in experiment [1] and over 10000 nM with HCC1937 [2].

`COc1cc(OC)c2c(c1Cl)O[C@@]1(C=C(S(=O)(=O)Cc3ccccc3)C(=O)C[C@H]1C)C2=O`: in the experiment with HCC1937 [2], the half-maximal inhibitory concentration (IC50) was 900 nM.

Regarding `COC1=CC(=O)C[C@@H](C)[C@]12Oc1c(Cl)c(OC)cc(OC)c1C2=O` [GRISEOFULVIN], the inhibition at 10 µM in the experiment on HCC1937 [3] was determined as 0%. For the same compound, the IC50 in experiment [1] was 6400 nM; in the experiment on HCC1937 [2] it was over 10000 nM.

For `COc1cc(OC)c2c(c1Cl)O[C@]1(C2=O)C(SCc2ccccc2)=CC(=O)C[C@H]1C`, the IC50 in the experiment with HCC1937 [2] is over 10000 nM.

On to `COc1cc(OC)c2c(c1Cl)O[C@]1(C2=O)C(SCCN(C)C)=CC(=O)C[C@H]1C`, for which the inhibition at 10 µM with HCC1937 [3] came out at 0%. Also, the values for the IC50 (in experiment [1]; with HCC1937 [2]) were 1450 nM and over 10000 nM, respectively.

For `COc1cc(OC)c2c(c1Cl)O[C@@]1(C=C([S+]([O-])Cc3ccccc3)C(=O)C[C@H]1C)C2=O` (some centres undefined), the IC50 in experiment [1] was found to be 20 nM.

As to `CCC1=C[C@@H]2CN(C1)Cc1c([nH]c3ccccc13)[C@@](C(=O)OC)(c1cc3c(cc1OC)N(C)[C@H]1[C@@](O)(C(=O)OC)[C@H](OC(C)=O)[C@]4(CC)C=CCN5CC[C@]31[C@@H]54)C2` [VINORELBINE], the inhibition at 10 µM in the experiment on HCC1937 [3] amounted to 0%. Further, the IC50 in experiment [1] was 0.07 nM; in the experiment with HCC1937 [2], over 10000 nM.

As to `COc1cc(OC)c2c(c1Cl)O[C@]1(C2=O)C(S(=O)(=O)Cc2ccccc2)=CC(=O)C[C@H]1C`, the IC50 worked out at 400 nM in experiment [1] and 1400 nM in the experiment on HCC1937 [2].

Consider `COc1cc(OC)c2c(c1Cl)O[C@]1(C2=O)C(S(=O)(=O)CCN(C)C)=CC(=O)C[C@H]1C`, for which the figures for the IC50 (in experiment [1]; in the experiment with HCC1937 [2]) were 2800 nM and 5900 nM, respectively.

`COc1cc(OC)c2c(c1Cl)O[C@@]1(C=C([S+]([O-])c3ccccc3)C(=O)C[C@H]1C)C2=O` (some centres undefined): the IC50 is 250 nM in experiment [1] and 400 nM in the experiment with HCC1937 [2].

Turning to `COc1cc(OC)c2c(c1Cl)O[C@@]1(C=C(S(=O)(=O)c3ccccc3)C(=O)C[C@H]1C)C2=O`, the IC50 in experiment [1] is 400 nM; in the experiment with HCC1937 [2], 700 nM.

For the compound `COc1cc(OC)c2c(c1Cl)O[C@]1(C2=O)C(S(C)(=O)=O)=CC(=O)C[C@H]1C`, the inhibition at 10 µM in the experiment on HCC1937 [3] worked out at 40%. Moreover, the IC50 in experiment [1] is 1900 nM; with HCC1937 [2] it was over 10000 nM.
